Data published in article PMC5562219 (Theranostics, 2017).

Key:
[1] = system: MHC-I molecules in ischemic brain; assay: In vivo and ex vivo NIRF imaging in photothrombotic stroke mice; set-up: species or system mouse
Method in brief: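 Photothrombotic stroke in male C57BL/6 mice (6 weeks old), with brains illuminated 15 min and lesions confirmed by T2 MRI at 24 h. Cy5.5-labelled probe or scrambled control probe given i.v. via tail vein (10 nM, 200 μL PBS pH 7.4). Serial brain NIRF imaging 1–24 h (ex 675 nm, em 695 nm long pass). TBR taken as ischemic/contralateral hemisphere. Brain, heart, spleen, liver, kidney and lung then imaged ex vivo; n=6, mean±SEM.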

[2] = system: primary cultured cortical neurons; assay: CCK-8 assay on neuronal cultures; format: cell-based, mouse; conditions: CCK-8, neuronal cultures treated with different dilutions of the probes for 24 h

K(Cy5.5)ALYNFATM [Cy5.5-H2BP]
ex vivo NIRF signal intensity in the kidney ([1]; 24 h after injection of the probe, suggests excretion mainly via the kidney): high signal intensity | target background ratio (TBR), ischemic/contralateral hemisphere ([1]; 24 h after probe administration, compared with Cy5.5-H2CP probe, n=6 per group): significantly enhanced | TBR values in brain versus other organs ([1]; ex vivo NIRF images, brain, heart, liver, spleen, lung, kidney, n=6): significantly higher in the brain than in other organs | time of peak NIRF signal intensity post-injection ([1]; photothrombosis model mice, tail vein injection, 10 nM, 200 μL in PBS pH 7.4): approximately 8 h | cytotoxicity to neurons [2]: low cytotoxicity
